Source: ChEMBL document CHEMBL1157870, “Synthesis of 3-((2,4-dichlorophenoxy)methyl)-1,2,4-triazolo(thiadiazoles and thiadiazines) as anti-inflammatory and molluscicidal agents” (Eur J Med Chem, 2010)

Key:
[1] = tested on: Biomphalaria alexandrina; test: Molluscicidal activity against Biomphalaria alexandrina assessed as mortality at 10 ppm after 24 hrs; type: organism-based; settings: in vivo
Summary of the method: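 Compounds dissolved with a few drops of Tween 20 and 2 mL DMSO, then diluted with untreated Nile raw water to 1, 5 or 10 ppm in aerated glass jars. Ten snails per concentration held 24 h at 25 °C. Mean number killed over three repeats recorded. Controls received Tween 20/DMSO in water; Bayluscide served as reference. Follows WHO guidelines, modified.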

[2] = tested on: Rattus norvegicus; test: Antiinflammatory activity against carrageenan-induced paw edema in po dosed rat administered 1 hr before carrageenan challenge assessed after 4 hrs; type: functional
Summary of the method: (§1)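 Rats of about 200 g dosed orally; 1 h later, 1 mg carrageenan in […] physiological solution injected subplantar into the hind left paw. Paw volume measured hourly for 4 h by plethysmometer, dipping the paw in 0.45% saline. Read-out is % change in paw volume versus baseline, given as % inhibition of oedema ± S.E. Indomethacin served as reference.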

[3] = tested on: Rattus norvegicus; test: Antiinflammatory activity against carrageenan-induced paw edema in po dosed rat administered 1 hr before carrageenan challenge assessed after 1 hr; type: functional; summary of the method: as §1
[4] = tested on: Rattus norvegicus; test: Antiinflammatory activity against carrageenan-induced paw edema in po dosed rat administered 1 hr before carrageenan challenge assessed after 2 hrs; type: functional; summary of the method: as §1
[5] = tested on: Rattus norvegicus; test: Antiinflammatory activity against carrageenan-induced paw edema in po dosed rat administered 1 hr before carrageenan challenge assessed after 3 hrs; type: functional; summary of the method: as §1

Row | SMILES | Activity [1] | inhibition (INH) [2] | inhibition (INH) [3] | inhibition (INH) [4] | inhibition (INH) [5]
1 | Clc1ccc(OCc2nnc3snnn23)c(Cl)c1 | Toxic | 74.03% | 70.78% | 94.8% | 108.482%
2 | Clc1ccc(OCc2nnc3n2N=C(c2ccccc2)CS3)c(Cl)c1 | – | 48.51% | 27.66% | 45.62% | 60.42%
3 | Clc1ccc(OCc2nnc3sc(-c4ccco4)nn23)c(Cl)c1 | – | 93.97% | 51.38% | 54.62% | 99.24%
4 | Clc1ccc(OCc2nn3c(COc4ccc(Cl)cc4Cl)nnc3s2)c(Cl)c1 | – | 58.48% | 26.95% | 48.4% | 63.15%
5 | O=[N+]([O-])c1ccc(-c2nn3c(COc4ccc(Cl)cc4Cl)nnc3s2)c([N+](=O)[O-])c1 | – | 63.95% | 32.16% | 66.06% | 68.04%
6 | COc1ccc(-c2nn3c(COc4ccc(Cl)cc4Cl)nnc3s2)cc1 | – | 44.34% | 26.75% | 46.22% | 56.34%
7 | Nn1c(S)nnc1COc1ccc(Cl)cc1Cl | Toxic | 81.75% | 50% | 60.3% | 102.8511%
8 | Clc1ccc(OCc2nnc3n2N=C(c2cc4ccccc4o2)/C(=C/c2cn(-c4ccccc4)nc2-c2cc4ccccc4o2)S3)c(Cl)c1 | – | 35.78% | 29.71% | 41.32% | 59.66%
9 | COc1ccc2c(c1)c(CC(=O)O)c(C)n2C(=O)c1ccc(Cl)cc1 [INDOMETHACIN] | – | 20.19% | 24.8% | 20.97% | 26.29%
10 | O=C(Nc1ccc([N+](=O)[O-])cc1Cl)c1cc(Cl)ccc1O [NICLOSAMIDE] | Toxic | – | – | – | –
